Test results taken from ChEMBL document CHEMBL2311288, “Discovery of liver-targeted inhibitors of stearoyl-CoA desaturase (SCD1)” (Bioorg Med Chem Lett, 2013).
Blank lines part the entries; values can stand above or below the compound they belong to.

Tests used:
[1] = Drug level in liver in rat at 10 mg/kg measured after 6 hrs; type: ADME, organism-based; set-up: dose 10 mg/kg; details: read-out: Drug uptake
Procedure, shortened: (§1)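 Rats were given a single 10 mg/kg dose. Plasma exposure (AUC, Cmax) was determined, and drug concentrations in plasma, brain and liver were measured at 6 h post-dose. The liver/plasma ratio was taken from the 6 h levels.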

[2] = Ratio of drug level in liver to plasma of rat at 10 mg/kg measured after 6 hrs; type: ADME, organism-based; set-up: dose 10 mg/kg; procedure, shortened: as §1
[3] = Cmax in rat at 10 mg/kg; type: ADME, organism-based; set-up: dose 10 mg/kg; details: in vivo; procedure, shortened: as §1
[4] = Plasma concentration in rat at 10 mg/kg measured after 6 hrs; type: ADME, organism-based; set-up: dose 10 mg/kg; procedure, shortened: as §1
Acyl-CoA desaturase 1 [5] = biological target: T1, Acyl-CoA desaturase 1 (Rattus norvegicus, UniProt P07308); assay: Inhibition of rat SCD1 by rat microsomal assay
T1 sequence (P07308 whole entry): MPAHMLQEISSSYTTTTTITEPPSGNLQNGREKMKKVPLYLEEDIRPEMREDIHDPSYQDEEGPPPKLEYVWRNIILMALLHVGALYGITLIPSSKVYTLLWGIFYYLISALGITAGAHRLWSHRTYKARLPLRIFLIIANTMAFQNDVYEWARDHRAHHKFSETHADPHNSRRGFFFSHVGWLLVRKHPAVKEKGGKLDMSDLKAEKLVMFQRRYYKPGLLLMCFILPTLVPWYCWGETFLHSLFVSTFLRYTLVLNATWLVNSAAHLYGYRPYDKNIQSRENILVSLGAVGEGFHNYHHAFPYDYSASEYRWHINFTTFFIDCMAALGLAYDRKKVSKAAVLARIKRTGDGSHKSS
Procedure, shortened: (§2)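 Microsomal desaturase activity was measured in 100 mM Tris HCl pH 7.3 with 2 mM NADH and [9,10-3H]stearoyl-CoA for 15 min at room temperature. The reaction was stopped on ice with trichloroacetic acid, then passed through activated charcoal, and tritium in the filtrate was counted. Compounds were tested in 2% DMSO final. Percent inhibition = (total−sample)/(total−blank)×100, with the blank set by 10⁻⁴ M of a standard inhibitor.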

Rattus norvegicus = assay: AUC in rat at 10 mg/kg; type: ADME, organism-based, Plasma; set-up: dose 10 mg/kg; details: in vivo; procedure, shortened: as §1
[6] = AUC (0 to 24 hrs) in CD-1 mouse at 300 mg/kg, po; type: ADME, organism-based; set-up: time < 24 hr, dose 300 mg/kg, route oral; details: plasma
Procedure, shortened: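 Male CD-1 mice received single daily oral gavage doses of 30, 100 or 300 mg/kg for 2 weeks. Plasma drug levels were determined on Day 13, and exposure was expressed as AUC(0–24 h).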

Mus musculus [7] = assay: Toxicity in CD-1 mouse assessed as article related testes up to 300 mg/kg, po; type: organism-based, Testis; set-up: dose 300 mg/kg, route oral; details: in vivo
Mus musculus [8] = assay: Toxicity in CD-1 mouse assessed as eyes (corneal degeneration, inflammation) up to 300 mg/kg, po; type: organism-based, Cornea; set-up: dose 300 mg/kg, route oral; details: in vivo
Mus musculus [9] = assay: Toxicity in CD-1 mouse assessed as eyelid atrophy of sebaceous gland up to 300 mg/kg, po; type: organism-based; set-up: dose 300 mg/kg, route oral; details: in vivo
Mus musculus [10] = assay: Toxicity in CD-1 mouse assessed as skin atrophy of sebaceous gland up to 300 mg/kg, po; type: organism-based; set-up: dose 300 mg/kg, route oral; details: in vivo
Mus musculus [11] = assay: Toxicity in CD-1 mouse assessed as atrophy of the harderian and meibomian glands up to 300 mg/kg, po; type: organism-based; set-up: dose 300 mg/kg, route oral; details: in vivo
Mus musculus [12] = assay: Toxicity in CD-1 mouse assessed as lacrimation up to 300 mg/kg, po; type: organism-based; set-up: dose 300 mg/kg, route oral; details: in vivo
Mus musculus [13] = assay: Toxicity in CD-1 mouse assessed as ocular opacity up to 300 mg/kg, po; type: organism-based, Eye; set-up: dose 300 mg/kg, route oral; details: in vivo
Mus musculus [14] = assay: Toxicity in CD-1 mouse assessed as swelling of the lips up to 300 mg/kg, po; type: organism-based; set-up: dose 300 mg/kg, route oral; details: in vivo
Mus musculus [15] = assay: Toxicity in CD-1 mouse assessed as alopecia up to 300 mg/kg, po; type: organism-based; set-up: dose 300 mg/kg, route oral; details: in vivo
Mus musculus [16] = assay: Toxicity in CD-1 mouse assessed as peri-orbital swelling up to 300 mg/kg, po; type: organism-based; set-up: dose 300 mg/kg, route oral; details: in vivo
Mus musculus [17] = assay: Toxicity in mouse assessed as abnormalities in eyes at 30 mg/kg; type: organism-based; set-up: dose 30 mg/kg; details: in vivo
[18] = Plasma concentration in AKR/J mouse at 30 mg/kg measured after 4 hrs; type: ADME, organism-based; set-up: dose 30 mg/kg
Procedure, shortened: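 Male AKR/J mice, 7 weeks old (n = 10/group) and fed a 10% kcal low-fat diet, were given oral doses of 1, 3, 10 or 30 mg/kg. Plasma was collected 4 h after dosing, and drug concentration in that plasma was measured.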

Mus musculus [19] = assay: Toxicity in mouse assessed as abnormalities in skin at 30 mg/kg; type: organism-based; set-up: dose 30 mg/kg; details: in vivo
Mus musculus [20] = assay: Toxicity in CD-1 mouse assessed as meibomian gland (atrophy, squamous metaplasia) up to 300 mg/kg, po; type: organism-based; set-up: dose 300 mg/kg, route oral; details: in vivo
Acyl-CoA desaturase 1 [21] = biological target: T2, Acyl-CoA desaturase 1 (Mus musculus, UniProt P13516); assay: Inhibition of mouse SCD1; procedure, shortened: as §2
T2 sequence (P13516 whole entry): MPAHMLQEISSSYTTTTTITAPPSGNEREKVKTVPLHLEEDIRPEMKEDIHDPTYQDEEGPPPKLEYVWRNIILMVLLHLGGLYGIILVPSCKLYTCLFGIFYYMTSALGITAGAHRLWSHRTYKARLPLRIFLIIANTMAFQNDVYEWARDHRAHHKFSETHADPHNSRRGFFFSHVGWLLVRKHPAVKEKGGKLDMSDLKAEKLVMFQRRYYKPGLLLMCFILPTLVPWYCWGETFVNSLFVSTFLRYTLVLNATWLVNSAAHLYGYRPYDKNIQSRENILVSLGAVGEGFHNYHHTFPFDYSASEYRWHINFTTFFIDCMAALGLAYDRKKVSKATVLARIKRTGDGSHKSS

Compound: CC(=O)NCC(=O)N1CCC2(CC1)CCN(CCc1ccc(C(C)C)cc1)c1ccccc1O2
concentration at 6 h [1]: 1660 ng/g | Kp at 6 h [2]: 17 | Cmax [3]: 875 ng/g | concentration at 6 h [4]: 100 ng/g | IC50 (Acyl-CoA desaturase 1 [5]): 42 nM | AUC (Rattus norvegicus): 2608 ng·h/g

Compound: CC(=O)NCC(=O)N1CCC2(CC1)CCN(Cc1ccc(Cl)cc1)c1ccccc1O2
IC50 (Acyl-CoA desaturase 1 [5]): > 10000 nM

Compound: O=C(CO)Nc1ccc2ncn(Cc3ccc(Cl)c(Cl)c3)c(=O)c2c1
IC50 (Acyl-CoA desaturase 1 [5]): 261 nM

Compound: O=C(NCC(=O)N1CCC2(CC1)CCN(Cc1cccc(C(F)(F)F)c1)c1ccccc1O2)c1ccco1
IC50 (Acyl-CoA desaturase 1 [5]): 380 nM

Compound: CCc1ccccc1CN1CCC2(CCN(C(=O)CNC(C)=O)CC2)Oc2ccccc21
IC50 (Acyl-CoA desaturase 1 [5]): 430 nM

Compound: CC(=O)NCC(=O)N1CCC2(CC1)CCN(CCC(C)C)c1ccccc1O2
IC50 (Acyl-CoA desaturase 1 [21]): 6400 nM

Compound: CC(=O)NCC(=O)N1CCC2(CC1)CCN(Cc1cccc(Cl)c1)c1ccccc1O2
IC50 (Acyl-CoA desaturase 1 [5]): 830 nM

Compound: CC(=O)NCC(=O)N1CCC2(CC1)CCN(Cc1ccccc1Cl)c1ccccc1O2
IC50 (Acyl-CoA desaturase 1 [5]): 1200 nM

Compound: CC(=O)NCC(=O)N1CCC2(CC1)CCN(Cc1ccc(C)cc1)c1ccccc1O2
IC50 (Acyl-CoA desaturase 1 [5]): 1100 nM

Compound: CC(=O)NCC(=O)N1CCC2(CC1)CCN(Cc1ccccc1F)c1ccccc1O2
IC50 (Acyl-CoA desaturase 1 [5]): > 10000 nM

Compound: CCc1ccc(CN2CCC3(CCN(C(=O)CNC(C)=O)CC3)Oc3ccccc32)cc1
concentration at 6 h [1]: < 100 ng/g | Cmax [3]: 579 ng/g | concentration at 6 h [4]: 19 ng/g | IC50 (Acyl-CoA desaturase 1 [5]): 57 nM | AUC (Rattus norvegicus): 1288 ng·h/g

Compound: COc1ccccc1CN1CCC2(CCN(C(=O)CNC(C)=O)CC2)Oc2ccccc21
IC50 (Acyl-CoA desaturase 1 [5]): 2900 nM

Compound: CC(=O)NCC(=O)N1CCC2(CC1)CCN(Cc1ccc(F)cc1)c1ccccc1O2
IC50 (Acyl-CoA desaturase 1 [5]): 460 nM

Further lines, with some results ahead:

IC50 (Acyl-CoA desaturase 1 [5]): 10 nM
Compound: NC(=O)c1ccc(N2CCC3(CC2)CCN(Cc2cccc(C(F)(F)F)c2)c2ccccc2O3)nn1

IC50 (Acyl-CoA desaturase 1 [5]): 3 nM
Compound: O=C(O)Cn1nnc(-c2cc(N3CCC(Oc4ccccc4C(F)(F)F)CC3)no2)n1

AUC(0-t) at 24 h [6]: 216 µM·h | concentration at 4 h [18]: 1780 ng/mL | concentration at 6 h [1]: 529 ng/g | Kp at 6 h [2]: 8 | Cmax [3]: 599 ng/g | concentration at 6 h [4]: 66 ng/g | IC50 (Acyl-CoA desaturase 1 [5]): < 4 nM | AUC (Rattus norvegicus): 1435 ng·h/g
Compound: CNC(=O)c1cccc(NC(=O)N2CCC(Oc3ccccc3Cl)CC2)c1
Activity (Mus musculus [7]): Non-toxic | Activity (Mus musculus [8]): Toxic | Activity (Mus musculus [9]): Toxic | Activity (Mus musculus [10]): Toxic | Activity (Mus musculus [11]): Toxic | Activity (Mus musculus [12]): Toxic | Activity (Mus musculus [13]): Toxic | Activity (Mus musculus [14]): Toxic | Activity (Mus musculus [15]): Toxic | Activity (Mus musculus [16]): Toxic | Activity (Mus musculus [17]): Non-toxic | Activity (Mus musculus [19]): Non-toxic | Activity (Mus musculus [20]): Toxic

concentration at 6 h [1]: < 10 ng/g | Cmax [3]: 209 ng/g | IC50 (Acyl-CoA desaturase 1 [5]): 4 nM | AUC (Rattus norvegicus): 105 ng·h/g
Compound: O=C(NCCC1CC1)c1ccc(N2CCC3(CC2)CCN(Cc2cccc(C(F)(F)F)c2)c2ccccc2O3)nn1

IC50 (Acyl-CoA desaturase 1 [5]): 3 nM | AUC (Rattus norvegicus): 0 ng·h/g
Compound: CNC(=O)c1cnc(N2CCC3(CC2)CCN(Cc2cccc(C(F)(F)F)c2)c2ccccc2O3)s1

IC50 (Acyl-CoA desaturase 1 [5]): 100 nM
Compound: COc1ccc(C(F)(F)F)c(C(=O)N2CCN(c3ccc(C(=O)NCCCc4ccccc4)cn3)CC2)c1

IC50 (Acyl-CoA desaturase 1 [5]): > 10000 nM
Compound: CC(=O)NCC(=O)N1CCC2(CC1)CCN(Cc1cccc(F)c1)c1ccccc1O2

concentration at 6 h [1]: < 10 ng/g | Cmax [3]: 45 ng/g | IC50 (Acyl-CoA desaturase 1 [5]): 3 nM | AUC (Rattus norvegicus): 58 ng·h/g
Compound: NC(=O)c1cnc(N2CCC3(CC2)CCN(Cc2cccc(C(F)(F)F)c2)c2ccccc2O3)s1

concentration at 6 h [1]: 232 ng/g | Kp at 6 h [2]: 13 | Cmax [3]: 169 ng/g | concentration at 6 h [4]: 18 ng/g | IC50 (Acyl-CoA desaturase 1 [5]): 1500 nM | AUC (Rattus norvegicus): 341 ng·h/g
Compound: CC(C)(C)c1ccc(CN2CCC3(CCN(C(=O)CNC(=O)c4cccnc4)CC3)Oc3ccccc32)cc1

IC50 (Acyl-CoA desaturase 1 [5]): 11.7 nM
Compound: Cc1c(C(=O)Nc2ccn(C)n2)ncn1Cc1cccc(C(F)(F)F)c1
